Test results published in ChEMBL document CHEMBL4665779, “Novel 2-Substituted 3-Hydroxy-1,6-dimethylpyridin-4(1H)-ones as Dual-Acting Biofilm Inhibitors of Pseudomonas aeruginosa” (J Med Chem, 2020).
Activity calls are given as the source filed them. The calls are words filed in the database; no cut-off is given here.

What was measured:
Pseudomonas aeruginosa = test: Antibiofilm activity against Pseudomonas aeruginosa PAO1 assessed as inhibition of biofilm formation after 18 hrs by crystal violet staining based assay; type: functional, organism-based; settings: PAO1, 18 h
[1] = Growth inhibition of Pseudomonas aeruginosa PAO1 at 512 uM by CLSI-based broth microdilution method
Summary of the method: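 Broth microdilution following CLSI standards: two-fold serial dilutions were made in Mueller-Hinton broth and inoculated with P. aeruginosa to a final OD600 of 0.05. The top final concentration is printed as […].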

[2] = tested on: Pseudomonas aeruginosa PAO1; test: Induction of iron chelation in Pseudomonas aeruginosa PAO1 assessed as increase in intracellular pyoverdin level at 1.25 to 20 uM in presence of 10 uM FeCl3 by fluorescence microplate reader assay; type: cell-based; settings: dose microM 1.25-20
Vero = test: Cytotoxicity against African green monkey Vero cells assessed as reduction in cell viability at 1.25 to 100 uM after 16 hrs by MTT assay; type: cell-based; settings: chlorocebus sabaeus, dose 1.25-100 µM
Summary of the method: (§1)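 MTT assay on Vero or LO2 cells seeded at 5000–15000 cells/well for 16 h, then washed with PBS. Compound (0–100 μM) added in DMEM for 16 h at 37 °C, 5% CO2. MTT added for 3 h, formazan dissolved in DMSO with shaking, OD570 read. Triplicate, mean ± SD.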

[3] = tested on: Pseudomonas aeruginosa PAO1; test: Induction of iron chelation in Pseudomonas aeruginosa PAO1 assessed as increase in intracellular pyochelin level at 1.25 to 20 uM in presence of 10 uM FeCl3 by fluorescence microplate reader assay; type: cell-based; settings: dose microM 1.25-20
[4] = Metal chelating activity assessed as negative logarithm of total free ferric ion concentration in a solution at 60 uM measured after 48 hrs in presence of CP645 probe and Fe-NTA by fluorescence spectrophotometry analysis
[5] = tested on: Pseudomonas aeruginosa PAO1; test: Induction of iron chelation in Pseudomonas aeruginosa PAO1 assessed as increase in iron deficiency by measuring change in total ferric ion concentration at 20 uM by inductively coupled plasma mass spectrometry (reference value: 1.91 +/- 0.8 uM)
L02 = test: Cytotoxicity against human L02 cells assessed as reduction in cell viability at 1.25 to 100 uM after 16 hrs by MTT assay; type: cell-based; settings: l02, 16 h, dose 1.25-100 µM; summary of the method: as §1

| Structure (SMILES) | IC50 (Pseudomonas aeruginosa) | growth inhibition (GI) [1] | other results |
| --- | --- | --- | --- |
| COc1ccc(C(=O)NCc2c(O)c(=O)cc(C)n2C)cc1 | 38.4 µM | Non-Toxic |  |
| CCCCCCCC(=O)NCc1c(O)c(=O)cc(C)n1C | > 100 µM | Non-Toxic |  |
| COc1cccc(C(=O)NCc2c(O)c(=O)cc(C)n2C)c1 | > 100 µM | Non-Toxic |  |
| COc1ccc(CC(=O)NCc2c(O)c(=O)cc(C)n2C)cc1 | 65.5 µM | Non-Toxic |  |
| CCCCCNCc1c(O)c(=O)cc(C)n1C | > 100 µM | Non-Toxic |  |
| Cc1cc(=O)c(O)c(CNS(=O)(=O)c2cccc3c2NCCC3)n1C | 35.3 µM | Non-Toxic |  |
| Cc1cc(=O)c(O)c(CNC(=O)c2ccccc2)n1C | 41.7 µM | Non-Toxic |  |
| Cc1cc(=O)c(O)c(CNC2CCCC2)n1C | 14.9 µM | Non-Toxic |  |
| Cc1cc(=O)c(O)c(CNS(=O)(=O)c2ccc(C(C)(C)C)cc2)n1C | 51.6 µM | Non-Toxic |  |
| CCCC(=O)NCc1c(O)c(=O)cc(C)n1C | 45.1 µM | Non-Toxic |  |
| CCCCCCCCCC(=O)CC(=O)NCc1c(O)c(=O)cc(C)n1C | > 100 µM | Non-Toxic |  |
| CCCCC(=O)NCc1c(O)c(=O)cc(C)n1C | 56.9 µM | Non-Toxic |  |
| Cc1cc(=O)c(O)c(CNC2CCN(C)CC2)n1C | 35 µM | Non-Toxic |  |
| COc1ccccc1C(=O)NCc1c(O)c(=O)cc(C)n1C | 69.7 µM | Non-Toxic |  |
| COc1ccc(CCC(=O)NCc2c(O)c(=O)cc(C)n2C)cc1 | 59.1 µM | Non-Toxic |  |
| Cc1cc(=O)c(O)c(CNC(=O)C2CCCO2)n1C (centres undefined) | 26.5 µM | Non-Toxic |  |
| Cc1cc(=O)c(O)c(CNC(=O)C2CC2)n1C | > 100 µM | Non-Toxic |  |
| Cc1cc(=O)c(O)c(CNC(=O)c2cccc3ccccc23)n1C | 75.6 µM | Non-Toxic |  |
| Cc1cc(=O)c(O)c(CNC(C)C)n1C | 24.5 µM | Non-Toxic |  |
| COc1ccc(S(=O)(=O)NCc2c(O)c(=O)cc(C)n2C)cc1 | > 100 µM | Non-Toxic |  |
| Cc1cc(=O)c(O)c(CNC(=O)Cc2ccc(F)cc2)n1C | 55 µM | Non-Toxic |  |

| Structure (SMILES) | IC50 (Pseudomonas aeruginosa) | growth inhibition (GI) [1] | other results |
| --- | --- | --- | --- |
| Cc1cc(=O)c(O)c(CNC(=O)C2CCCCC2)n1C | 63.4 µM | Non-Toxic |  |
| Cc1cc(=O)c(O)c(CNC(=O)c2ccncc2)n1C | > 100 µM | Non-Toxic |  |
| Cc1cc(=O)c(O)c(CNC(=O)c2ccc(C(F)(F)F)cc2)n1C | 61.1 µM | Non-Toxic |  |
| COc1ccc(CCCC(=O)NCc2c(O)c(=O)cc(C)n2C)cc1 | > 100 µM | Non-Toxic |  |
| Cc1cc(=O)c(O)c(CNC(=O)Cc2ccc(Cl)cc2)n1C | > 100 µM | Non-Toxic |  |
| Cc1cc(=O)c(O)c(CNS(=O)(=O)c2ccccc2)n1C | > 100 µM | Non-Toxic |  |
| Cc1cc(=O)c(O)c(CNC(=O)c2ccc(F)cc2)n1C | > 100 µM | Non-Toxic |  |
| Cc1cc(=O)c(O)c(CNC(=O)Cc2ccccc2)n1C | 28.1 µM | Non-Toxic |  |
| Cc1cc(=O)c(O)c(CNCC2CN(Cc3ccc(F)cc3)CCO2)n1C (centres undefined) | > 100 µM | Non-Toxic |  |
| Cc1cc(=O)c(O)c(CNC(=O)C2CCCC2)n1C | 65.1 µM | Non-Toxic |  |
| CCCCCC(=O)NCc1c(O)c(=O)cc(C)n1C | 57.9 µM | Non-Toxic |  |
| Cc1cc(=O)c(O)c(CNCCCN2CCN(C)CC2)n1C | 16.9 µM | Non-Toxic |  |
| Cc1cc(=O)c(O)c(CNS(=O)(=O)c2ccc(F)cc2)n1C | > 100 µM | Non-Toxic |  |
| Cc1cc(=O)c(O)c(CNC(=O)c2ccnc(C(F)(F)F)c2)n1C | > 100 µM | Non-Toxic |  |
| Cc1cc(=O)c(O)c(CNC(=O)CC2CCCCC2)n1C | 46.8 µM | Non-Toxic |  |
| Cc1cc(=O)c(O)c(CNC(=O)C2CCC2)n1C | 64.1 µM | Non-Toxic |  |
| Cc1cc(=O)c(O)c(CNS(=O)(=O)c2ccc(-c3ccccc3)cc2)n1C | > 100 µM | Non-Toxic |  |
| Cc1ccc(S(=O)(=O)NCc2c(O)c(=O)cc(C)n2C)cc1 | 59.3 µM | Non-Toxic |  |
| CCCCNCc1c(O)c(=O)cc(C)n1C | 52.5 µM | Non-Toxic |  |
| Cc1c(O)c(=O)ccn1C [DEFERIPRONE] | > 100 µM |  | Activity [2]: inactive; Activity (Vero): Non-Toxic; Activity [3]: Active; log(activity) [4]: -20.8; Activity [5]: 1.23 µM; Activity (L02): Non-Toxic |
| COc1cccc(NCc2c(O)c(=O)cc(C)n2C)c1 | > 100 µM | Non-Toxic |  |
